Holding throughout (format): functional
For one assay, the system named is Cytospora mali. The assay can be described thus: Antifungal activity against Valsa mali assessed as growth inhibition at 50 ug/mL measured after 2 days post dose. The note with it: for inhibition of growth at 50 µg/mL: 48 h, read-out: GI.
The next assay has as its system Alternaria mali. The assay can be described thus: Antifungal activity against Alternaria mali assessed as growth inhibition at 50 ug/mL measured after 2 days post dose. Particulars: for inhibition of growth at 50 µg/mL: 48 h, read-out: GI.
The subject of another assay is Sclerotinia sclerotiorum. Kind of assay: Antifungal activity against Sclerotinia sclerotiorum assessed as growth inhibition at 50 ug/mL measured after 2 days post dose. The note with it: 48 h, read-out: GI.
The test system of the next assay is Botrytis cinerea. Kind of assay: Antifungal activity against Botryotinia fuckeliana assessed as growth inhibition at 50 ug/mL measured after 2 days post dose. Particulars: for inhibition of growth at 50 µg/mL: 48 h, read-out: GI.
A further assay deals with Puccinia triticina. The assay can be described thus: Antifungal activity against Puccinia triticina inoculated on 500 ug/mL compound pre-treated wheat plants with 3 to 5 leaves assessed as growth inhibition. Put shortly: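 Healthy wheat plants at the 3-5 leaf stage were sprayed with compound (500 μg/mL) and then inoculated with spores. Inhibition percentage was calculated against the corresponding spore stack.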

The test system of another assay is Ceratobasidium cereale. Kind of assay: Antifungal activity against Ceratobasidium cereale assessed as growth inhibition at 50 ug/mL measured after 2 days post dose. Particulars: for inhibition of growth at 50 µg/mL: 48 h, read-out: GI.
In assay [1] the test system is Botryosphaeria berengeriana. Kind of assay: Antifungal activity against Botryosphaeria berengeriana assessed as growth inhibition at 50 ug/mL measured after 2 days post dose. Particulars: for inhibition of growth at 50 µg/mL: 48 h, read-out: GI.
The next assay concerns Phytophthora infestans. Kind of assay: Antifungal activity against Phytophthora infestans assessed as growth inhibition at 50 ug/mL measured after 2 days post dose. The note with it: for inhibition of growth at 50 µg/mL: 48 h, read-out: GI. Put shortly:
(§1)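 Compound stock at 500 μg/mL in DMF, diluted with sterile water in the dish and mixed into potato dextrose agar before setting. A 4 mm diameter fungal plug is placed on the plate and cultured at 24-26 °C. Colony diameter is measured after 2 days.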

A further assay concerns Rhizoctonia solani. The assay can be described thus: Antifungal activity against Rhizoctonia solani assessed as growth inhibition at 50 ug/mL measured after 2 days post dose. The note with it: for inhibition of growth at 50 µg/mL: 48 h, read-out: GI.
The subject of another assay is Alternaria solani. The assay can be described thus: Antifungal activity against Alternaria solani assessed as growth inhibition at 50 ug/mL measured after 2 days post dose. Particulars: 48 h, read-out: GI.
Assay [2] deals with Fusarium oxysporum f. sp. vasinfectum. The assay can be described thus: Antifungal activity against Fusarium oxysporum f. sp. vasinfectum assessed as growth inhibition at 50 ug/mL measured after 2 days post dose. Particulars: for inhibition of growth at 50 µg/mL: 48 h, read-out: GI.
Assay [3] has as its system Colletotrichum gloeosporioides. Kind of assay: Antifungal activity against Glomerella cingulata assessed as growth inhibition at 50 ug/mL measured after 2 days post dose. The note with it: for inhibition of growth at 50 µg/mL: 48 h, read-out: GI.
A further assay has as its system Ustilaginoidea virens. Kind of assay: Antifungal activity against Villosiclava virens assessed as growth inhibition at 50 ug/mL measured after 2 days post dose. The note with it: for inhibition of growth at 50 µg/mL: 48 h, read-out: GI.
A further assay concerns Fusarium graminearum. The assay can be described thus: Antifungal activity against Fusarium graminearum assessed as growth inhibition at 50 ug/mL measured after 2 days post dose. The note with it: for inhibition of growth at 50 µg/mL: 48 h, read-out: GI. Put shortly: as §1
A further assay deals with Mycosphaerella arachidis. Kind of assay: Antifungal activity against Mycosphaerella arachidis assessed as growth inhibition at 50 ug/mL measured after 2 days post dose. The note with it: for inhibition of growth at 50 µg/mL: 48 h, read-out: GI.
The next assay relates to Fusarium oxysporum. Kind of assay: Antifungal activity against Fusarium oxysporum assessed as growth inhibition at 50 ug/mL measured after 2 days post dose. Particulars: 48 h, read-out: GI.
Another assay relates to Fusarium fujikuroi. Kind of assay: Antifungal activity against Fusarium fujikuroi assessed as growth inhibition at 50 ug/mL measured after 2 days post dose. Particulars: for inhibition of growth at 50 µg/mL: 48 h, read-out: GI.
For the next assay, the system named is Tobacco mosaic virus. The assay can be described thus: Induction of systemic acquired resistance against Tobacco mosaic virus (TMV) in tobacco plants exposed to 500 ug/mL compound through leaf spray followed by 7 days culture under green house conditions assessed as inhibition of viral growth in leaves infected with Tobacco mosaic virus (TMV) measured 72 hr post viral infection by half-leaf juice rubbing method. Also on record: scale not given: the % may be the effect or the level left. The essentials:
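Tobacco plants received compound by leaf spray or by soil irrigation, with double-distilled water as CK. Newly grown leaves were then rub-inoculated with TMV (5.88×10-2 μg/mL), and plants were kept at 25 °C for 72 h. Lesions on inoculated leaves were counted. Inhibition = (CK−A)/CK×100 from mean lesion numbers versus control.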

The source made the active and inactive calls. No cut-off for these calls is given here.

As to `CCCCCCCc1nnc(-c2snnc2C)o1`, the inhibition of growth at 50 µg/mL in the assay with Cytospora mali came to 0%; in the assay on Alternaria mali, 38.9%; with Sclerotinia sclerotiorum it was 32.1%; in the assay on Botrytis cinerea it was 0%; with Ceratobasidium cereale it was 0%; in assay [1], 25.4%. Moreover, the inhibition of growth at 50 µg/mL is 100% in the assay on Phytophthora infestans; 26.6% in the assay with Rhizoctonia solani; 31.6% in the assay on Alternaria solani; 0% in [2]; 42.1% in [3]; 0% in the assay on Ustilaginoidea virens. The inhibition of growth at 50 µg/mL came to 34.2% in the assay with Fusarium graminearum, 0% with Mycosphaerella arachidis, 12.5% in the assay on Fusarium oxysporum and 21.1% with Fusarium fujikuroi. In the assay with Puccinia triticina, the “growth inhibition (GI)” value is on record as 83%. For the same compound, in the assay on Tobacco mosaic virus, the Activity is on record as 0%.
As to `Cc1ccc(-c2nnc(-c3snnc3C)o2)cc1`, the “growth inhibition (GI)” value (in the assay on Cytospora mali; with Alternaria mali; in the assay with Ceratobasidium cereale; in assay [1]; in assay [2]; in assay [3]) was “inactive” each time. Also, the “growth inhibition (GI)” value in the assay with Ustilaginoidea virens, in the assay with Fusarium graminearum, with Mycosphaerella arachidis and with Fusarium fujikuroi was “inactive” in each case. For the same compound, the inhibition of growth at 50 µg/mL in the assay with Sclerotinia sclerotiorum stood at 56%; with Botrytis cinerea, 2.1%; with Phytophthora infestans it was 0%; in the assay with Rhizoctonia solani it was 67.9%; in the assay on Alternaria solani it was 18.4%; with Fusarium oxysporum, 0%. Also, the “growth inhibition (GI)” value with Puccinia triticina is 11%. Moreover, in the assay on Tobacco mosaic virus, the Activity amounted to 0%.
Consider `Cc1ccc(-c2nnc(-c3snnc3C)o2)s1`, for which the inhibition of growth at 50 µg/mL was found to be 0% in the assay with Cytospora mali; 38.9% with Alternaria mali; 40.5% in the assay on Sclerotinia sclerotiorum; 0% in the assay with Botrytis cinerea; 0% with Ceratobasidium cereale; 39.7% in assay [1]. Moreover, the inhibition of growth at 50 µg/mL in the assay on Rhizoctonia solani was found to be 0%; in the assay on Alternaria solani, 36.8%; in [2], 0%; in assay [3] it was 13.8%; in the assay on Ustilaginoidea virens it was 0%; in the assay on Fusarium graminearum, 21.1%. Moreover, the inhibition of growth at 50 µg/mL in the assay with Mycosphaerella arachidis was found to be 9%; in the assay on Fusarium oxysporum, 31.3%; in the assay on Fusarium fujikuroi it was 21.1%. Also, the “growth inhibition (GI)” value in the assay on Puccinia triticina is listed as 0%. The “growth inhibition (GI)” value with Phytophthora infestans is “inactive”. Moreover, the outcome in the assay on Tobacco mosaic virus was inactive.
`CCCc1c(-c2nnc(-c3snnc3C)o2)cnn1-c1ccc(Cl)cc1`: the inhibition of growth at 50 µg/mL in the assay with Cytospora mali was 19.4%; with Alternaria mali, 27.6%; with Sclerotinia sclerotiorum, 23.5%; in the assay with Botrytis cinerea it was 31%; in the assay with Ceratobasidium cereale it was 31%; in [1] it was 44.4%. For the same compound, the inhibition of growth at 50 µg/mL in the assay on Rhizoctonia solani is 0%; in the assay on Alternaria solani, 17.6%; in [2] it was 0%; in assay [3], 0%; with Ustilaginoidea virens, 0%; in the assay on Fusarium graminearum it was 48.3%. The results for the inhibition of growth at 50 µg/mL in the assay with Mycosphaerella arachidis, in the assay with Fusarium oxysporum and with Fusarium fujikuroi were 41.2%, 0% and 31%, respectively. The “growth inhibition (GI)” value in the assay with Puccinia triticina is 0%. In addition, in the assay on Phytophthora infestans, the “growth inhibition (GI)” value is “inactive”. In addition, the Activity with Tobacco mosaic virus is listed as 0%.
Take `Cc1nnsc1-c1nnc(-c2snnc2C)o1`: the inhibition of growth at 50 µg/mL in the assay on Cytospora mali amounted to 0%; with Alternaria mali it was 0%; in the assay on Sclerotinia sclerotiorum, 32.1%; in the assay with Botrytis cinerea it was 0%; in the assay with Ceratobasidium cereale, 0%; in assay [1], 38.1%. Moreover, the inhibition of growth at 50 µg/mL with Rhizoctonia solani amounted to 0%; with Alternaria solani it was 44.7%; in assay [2], 0%; in [3], 13.8%; with Ustilaginoidea virens it was 0%; with Fusarium graminearum, 31.6%. Further, the results for the inhibition of growth at 50 µg/mL in the assay with Mycosphaerella arachidis, in the assay with Fusarium oxysporum and with Fusarium fujikuroi were 13.6%, 31.3% and 21.1%, respectively. In addition, the “growth inhibition (GI)” value in the assay on Puccinia triticina was determined as 28%. Besides, the “growth inhibition (GI)” value in the assay with Phytophthora infestans was “inactive”. Further, the Activity in the assay with Tobacco mosaic virus came out at 0%.
Take `Cc1nnsc1-c1nnc(-c2ccc(=O)[nH]c2)o1`: the inhibition of growth at 50 µg/mL is 47.2% with Cytospora mali; 27.3% in the assay on Alternaria mali; 53.6% in the assay on Sclerotinia sclerotiorum; 21.1% with Botrytis cinerea; 13.8% with Ceratobasidium cereale; 23.5% in [1]. Besides, the inhibition of growth at 50 µg/mL in the assay on Phytophthora infestans stood at 31%; in the assay on Rhizoctonia solani, 44.4%; in the assay on Alternaria solani it was 31%; in assay [2], 24.1%; in assay [3], 13.8%; in the assay on Ustilaginoidea virens, 22.2%. In addition, the inhibition of growth at 50 µg/mL came to 13.8% with Fusarium graminearum, 0% in the assay with Mycosphaerella arachidis, 33.3% in the assay on Fusarium oxysporum and 17.6% in the assay on Fusarium fujikuroi. Also, the “growth inhibition (GI)” value with Puccinia triticina was “inactive”. Besides, the result in the assay with Tobacco mosaic virus was inactive.
`CCc1cc(-c2nnc(-c3snnc3C)o2)nn1C`: the “growth inhibition (GI)” value (in the assay on Cytospora mali; in the assay on Alternaria mali; with Botrytis cinerea; in the assay on Ceratobasidium cereale; in the assay on Rhizoctonia solani; in assay [2]) was “inactive” each time. For the same compound, the “growth inhibition (GI)” value with Ustilaginoidea virens and in the assay on Fusarium fujikuroi was “inactive” throughout. Also, the inhibition of growth at 50 µg/mL with Sclerotinia sclerotiorum was 0%; in assay [1], 16.7%; in the assay on Phytophthora infestans it was 17.1%; with Alternaria solani, 17.9%; in assay [3], 42.1%; with Fusarium graminearum, 27.8%. The values for the inhibition of growth at 50 µg/mL with Mycosphaerella arachidis and with Fusarium oxysporum were 33.3% and 26.5%, respectively. Further, the “growth inhibition (GI)” value in the assay with Puccinia triticina stood at 20%. Moreover, the Activity in the assay with Tobacco mosaic virus is listed as 20%.

Source of the values: ChEMBL document CHEMBL3046238, “Synthesis and biological activity evaluation of 1,2,3-thiadiazole derivatives as potential elicitors with highly systemic acquired resistance” (2009).
